Source: publication PMC7266109 (Drug Design, Development and Therapy, 2020)
Like-named read-outs stand apart in the source and are kept apart here.

Type: in vitro ADME, rat
Outline: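 Spiked rat plasma held under storage and analysis conditions, then quantified by UPLC-MS/MS. Work-up: IS (working solution 100 ng/mL) added, protein precipitation with acetonitrile (3 volumes), vortex 1 min, centrifugation 13,000 g for 10 min at 4°C, supernatant injected. Separation: BEH C18 column at 40°C, acetonitrile/0.1% formic acid gradient at 0.40 mL/min, 3.0 min run.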

Stability in rat plasma samples (at room temperature for at least 24 h): stable
Stability in rat plasma samples (at −20°C for at least 31 days): stable
Stability in rat plasma samples (in the auto-sampler (10°C) for at least four hours): stable
Stability in rat plasma samples (three complete freeze (−20°C)/thaw (RT) cycles): stable
SMILES: CCc1nc(C(N)=O)c(Nc2ccc(N3CCC(N4CCN(C)CC4)CC3)c(OC)c2)nc1NC1CCOCC1 [Gilteritinib]
